Laboratory results from ChEMBL document CHEMBL3526048, “In vitro metabolism of rivoglitazone, a novel peroxisome proliferator-activated receptor γ agonist, in rat, monkey, and human liver microsomes and freshly isolated hepatocytes” (Drug Metab Dispos, 2011).

What was measured:
[1] = test system: Liver microsome; assay: Drug level in human liver microsomes treated with [14C]-rivoglitazone at 20 uM after 2 to 4 hrs by radio-HPLC/LC-MS/MS analysis in presence of UDPGA, UDPGA/SAM and NADPH-generating system; format: ADME
[2] = molecular target: T1, UDP-glucuronosyltransferase 2B7 (Homo sapiens, UniProt P16662); assay: Activity of human UGT2B7 expressed in microsomes isolated from baculovirus infected insect cell assessed as enzyme-mediated (2S,3S,4S,5R,6R)-3,4,5-trihydroxy-6-(5-(4-((6-methoxy-1-methyl-1H-benzo[d]imidazol-2-yl)methoxy)benzyl)-2,4-dioxothiazolidin-3-yl)tetrahydro-2H-pyran-2-carboxylic acid formation at 20 uM after 4 hrs by radio-HPLC/LC-MS/MS analysis in presence of UDPGA and UDPGA/SAM; format: ADME
T1 sequence (P16662 whole entry): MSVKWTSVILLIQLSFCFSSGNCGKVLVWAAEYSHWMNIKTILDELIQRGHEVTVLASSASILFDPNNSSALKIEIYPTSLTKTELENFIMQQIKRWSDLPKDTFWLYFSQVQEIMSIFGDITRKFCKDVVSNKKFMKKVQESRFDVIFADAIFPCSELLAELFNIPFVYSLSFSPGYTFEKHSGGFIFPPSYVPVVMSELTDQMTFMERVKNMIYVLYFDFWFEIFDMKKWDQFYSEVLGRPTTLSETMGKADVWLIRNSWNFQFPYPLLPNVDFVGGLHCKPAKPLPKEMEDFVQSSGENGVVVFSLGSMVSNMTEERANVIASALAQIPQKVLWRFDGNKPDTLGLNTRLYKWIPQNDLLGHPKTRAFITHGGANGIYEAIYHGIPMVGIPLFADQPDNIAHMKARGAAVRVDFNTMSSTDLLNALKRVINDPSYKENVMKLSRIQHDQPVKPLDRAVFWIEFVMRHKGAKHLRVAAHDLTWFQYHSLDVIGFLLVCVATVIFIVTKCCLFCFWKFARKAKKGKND

[3] = molecular target: Cytochrome P450 2C19 (Homo sapiens, UniProt P33261); assay: Activity of human CYP2C19 expressed in microsomes isolated from baculovirus infected insect cell assessed as enzyme-mediated 3-(4-((6-methoxy-1-methyl-1H-benzo[d]imidazol-2-yl)methoxy)phenyl)-2-(methylthio)propanamide formation at 20 uM after 2 hrs by radio-HPLC/LC-MS/MS analysis in presence of NADPH-generating system/SAM; format: ADME
[4] = Drug metabolism in cynomolgus monkey liver microsomes assessed as formation of 2-mercapto-3-(4-((6-methoxy-1-methyl-1H-benzo[d]imidazol-2-yl)methoxy)phenyl)propanamide at 20 uM after 2 hrs by radio-HPLC/LC-MS/MS analysis in presence of NADPH-generating system and NADPH-generating system/SAM; format: ADME, Macaca fascicularis
[5] = molecular target: Cytochrome P450 2C9 (Homo sapiens, UniProt P11712); assay: (§1) Activity of human CYP2C9 expressed in microsomes isolated from baculovirus infected insect cell assessed as enzyme-mediated 3-(4-((6-methoxy-1-methyl-1H-benzo[d]imidazol-2-yl)methoxy)phenyl)-2-(methylsulfonyl)propanamide formation at 20 uM after 2 hrs by radio-HPLC/LC-MS/MS analysis in presence of NADPH-generating system/SAM; format: ADME
[6] = molecular target: Cytochrome P450 2D6 (Homo sapiens, UniProt P10635); assay: as §1, with “CYP2D6” for “CYP2C9”; format: ADME
[7] = molecular target: T2, UDP-glucuronosyltransferase 1A4 (Homo sapiens, UniProt P22310); assay: Activity of human UGT1A4 expressed in microsomes isolated from baculovirus infected insect cell assessed as enzyme-mediated 2-mercapto-3-(4-((6-methoxy-1-methyl-1H-benzo[d]imidazol-2-yl)methoxy)phenyl)propanoic acid formation at 20 uM after 4 hrs by radio-HPLC/LC-MS/MS analysis in presence of UDPGA; format: ADME
T2 sequence (P22310 whole entry): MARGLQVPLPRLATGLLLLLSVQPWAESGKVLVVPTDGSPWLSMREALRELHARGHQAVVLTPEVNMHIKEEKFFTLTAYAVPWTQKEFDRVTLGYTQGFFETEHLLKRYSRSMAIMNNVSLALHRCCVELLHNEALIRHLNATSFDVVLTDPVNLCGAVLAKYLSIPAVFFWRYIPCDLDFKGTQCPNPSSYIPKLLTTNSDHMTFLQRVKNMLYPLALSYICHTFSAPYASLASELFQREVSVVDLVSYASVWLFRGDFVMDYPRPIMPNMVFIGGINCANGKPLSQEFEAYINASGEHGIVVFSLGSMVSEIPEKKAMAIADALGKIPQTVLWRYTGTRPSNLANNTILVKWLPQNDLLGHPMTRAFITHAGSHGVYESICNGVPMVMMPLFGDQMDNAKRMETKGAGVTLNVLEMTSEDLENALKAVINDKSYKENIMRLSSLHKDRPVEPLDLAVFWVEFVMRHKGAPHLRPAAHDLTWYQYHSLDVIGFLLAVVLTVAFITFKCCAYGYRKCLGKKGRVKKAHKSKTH

[8] = molecular target: T3, Cytochrome P450 1A2 (Homo sapiens, UniProt P05177); assay: Activity of human CYP1A2 expressed in microsomes isolated from baculovirus infected insect cell assessed as enzyme-mediated 5-(4-((6-methoxy-1H-benzo[d]imidazol-2-yl)methoxy)benzyl)thiazolidine-2,4-dione formation at 20 uM after 2 hrs by radio-HPLC/LC-MS/MS analysis in presence of NADPH-generating system and NADPH-generating system/SAM; format: ADME
T3 sequence (P05177 whole entry): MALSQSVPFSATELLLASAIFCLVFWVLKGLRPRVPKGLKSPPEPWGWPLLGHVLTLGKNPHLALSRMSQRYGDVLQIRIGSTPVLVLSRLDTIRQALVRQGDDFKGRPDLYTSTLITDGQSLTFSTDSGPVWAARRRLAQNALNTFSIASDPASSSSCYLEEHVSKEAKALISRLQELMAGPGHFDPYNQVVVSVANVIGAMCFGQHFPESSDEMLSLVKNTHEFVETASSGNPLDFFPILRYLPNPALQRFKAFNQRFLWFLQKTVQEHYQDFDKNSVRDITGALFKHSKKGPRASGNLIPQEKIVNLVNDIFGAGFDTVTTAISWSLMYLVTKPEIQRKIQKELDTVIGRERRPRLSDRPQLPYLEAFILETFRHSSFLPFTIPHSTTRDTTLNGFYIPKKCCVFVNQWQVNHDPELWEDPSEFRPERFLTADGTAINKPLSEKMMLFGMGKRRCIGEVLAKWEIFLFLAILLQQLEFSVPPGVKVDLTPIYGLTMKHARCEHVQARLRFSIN
Method in brief: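 Baculovirus/insect-cell microsomes expressing single human CYPs, 1 mg/ml protein, with 50 mM potassium phosphate (pH 7.4) or 100 mM Tris-HCl (pH 7.5). NADPH-generating system: 2 mM NADP⁺, 20 mM glucose 6-phosphate, 2 units/ml G6PDH, 10 mM MgCl₂. [¹⁴C]rivoglitazone at 20 μM, 2 h at 37°C with shaking. Control used insect-cell control supersomes. Stopped with acetonitrile; supernatant concentrated under nitrogen; metabolites analysed by radio-HPLC, LC-MS and LC-MS/MS.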

Sequence of Cytochrome P450 2C9 (P11712 whole entry): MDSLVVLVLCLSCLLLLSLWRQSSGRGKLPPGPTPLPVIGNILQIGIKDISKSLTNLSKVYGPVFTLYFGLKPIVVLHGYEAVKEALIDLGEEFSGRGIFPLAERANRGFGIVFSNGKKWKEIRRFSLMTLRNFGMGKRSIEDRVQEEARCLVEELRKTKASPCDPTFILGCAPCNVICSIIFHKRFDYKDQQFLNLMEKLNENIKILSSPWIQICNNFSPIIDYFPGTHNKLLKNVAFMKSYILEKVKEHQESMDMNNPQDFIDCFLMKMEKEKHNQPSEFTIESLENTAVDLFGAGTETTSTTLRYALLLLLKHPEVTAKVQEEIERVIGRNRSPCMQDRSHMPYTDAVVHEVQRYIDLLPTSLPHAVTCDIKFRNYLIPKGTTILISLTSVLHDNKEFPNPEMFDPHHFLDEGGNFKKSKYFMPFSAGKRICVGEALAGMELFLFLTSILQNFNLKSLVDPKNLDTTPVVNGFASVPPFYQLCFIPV
Sequence of Cytochrome P450 2C19 (P33261 whole entry): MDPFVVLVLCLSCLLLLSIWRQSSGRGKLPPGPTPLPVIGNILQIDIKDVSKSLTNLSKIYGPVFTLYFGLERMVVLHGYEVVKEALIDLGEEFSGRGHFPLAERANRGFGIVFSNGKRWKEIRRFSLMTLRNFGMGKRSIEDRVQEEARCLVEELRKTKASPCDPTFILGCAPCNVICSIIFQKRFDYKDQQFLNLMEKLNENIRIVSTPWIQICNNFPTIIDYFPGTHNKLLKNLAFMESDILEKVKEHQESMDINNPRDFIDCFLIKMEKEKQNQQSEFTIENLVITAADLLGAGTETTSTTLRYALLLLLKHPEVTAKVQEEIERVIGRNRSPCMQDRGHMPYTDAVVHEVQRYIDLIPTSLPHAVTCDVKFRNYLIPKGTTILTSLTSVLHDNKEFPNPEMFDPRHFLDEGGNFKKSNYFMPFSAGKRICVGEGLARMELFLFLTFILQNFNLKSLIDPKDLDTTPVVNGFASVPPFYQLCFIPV
Sequence of Cytochrome P450 2D6 (P10635 whole entry): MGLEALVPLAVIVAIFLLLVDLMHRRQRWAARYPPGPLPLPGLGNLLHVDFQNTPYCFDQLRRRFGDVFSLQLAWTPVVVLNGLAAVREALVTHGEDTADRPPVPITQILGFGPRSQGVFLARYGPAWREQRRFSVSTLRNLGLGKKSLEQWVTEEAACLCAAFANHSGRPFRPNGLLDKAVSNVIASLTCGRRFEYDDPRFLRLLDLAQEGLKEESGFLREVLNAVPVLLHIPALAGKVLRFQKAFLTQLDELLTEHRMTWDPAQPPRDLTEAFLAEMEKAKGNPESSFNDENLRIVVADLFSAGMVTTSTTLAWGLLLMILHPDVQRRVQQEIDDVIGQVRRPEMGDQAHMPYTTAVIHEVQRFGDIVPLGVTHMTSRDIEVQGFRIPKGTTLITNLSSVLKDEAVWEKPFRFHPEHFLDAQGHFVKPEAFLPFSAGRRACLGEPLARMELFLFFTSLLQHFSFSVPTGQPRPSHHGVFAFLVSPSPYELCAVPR

COc1ccc2nc(COc3ccc(CC(S)C(=O)O)cc3)n(C)c2c1 (stereo not drawn)
Drug metabolism [1]: metabolite_detected

COc1ccc2nc(COc3ccc(C[14CH]4SC(=O)NC4=O)cc3)n(C)c2c1.Cl (racemic)
Drug metabolism [2]: metabolite_detected
Drug metabolism [3]: metabolite_not_detected
Drug metabolism [4]: metabolite_detected
Drug metabolism [5]: metabolite_not_detected
Drug metabolism [6]: metabolite_not_detected
Drug metabolism [7]: metabolite_not_detected
Drug metabolism [8]: metabolite_detected
